According to publication PMC13077713 (Journal of medicinal chemistry, 2025):
Values joined by “and” are separate entries in the source; they are usually repeats but may differ in a detail not shown here. Identical values can stand only once.

Columns and labels:
[1] = tested on: HBV DNA production in HepAD38 cells; assay: Anti-HBV activity; format: cell-based, Hepatitis B virus (HBV)
[2] = tested on: human peripheral blood mononuclear (PBM) cells; assay: Cytotoxicity, CellTiter 96 cell proliferation assay, PBM cells; format: cell-based; settings: read-out: Cytotoxicity, CC50 PBM; PBM cells
[3] = tested on: human T lymphoblast (CEM) cells; assay: Cytotoxicity, CellTiter 96 cell proliferation assay, CEM cells; format: cell-based; settings: read-out: Cytotoxicity, CC50 CEM; CEM cells
[4] = tested on: African green monkey kidney (Vero) cells; assay: Cytotoxicity, CellTiter 96 cell proliferation assay, Vero cells; format: cell-based; settings: read-out: Cytotoxicity, CC50 Vero; Vero cells
[5] = tested on: human hepatocellular carcinoma (HepG2) cells; assay: Cytotoxicity, CellTiter 96 cell proliferation assay, HepG2 cells; format: cell-based; settings: read-out: Cytotoxicity, CC50 HepG2; HepG2 cells
[6] = tested on: HBV-infected HepG2-NTCP cells; format: cell-based
[7] = tested on: HBV-infected HepG2-NTCP cells; format: cell-based; settings: post-infection treatment
Cp149 dimers [8] = target: T1, Cp149 dimers (Hepatitis B virus genotype D subtype ayw, UniProt P03146); assay: Static SAXS of Cp149 capsid assembly in the presence of CAM; format: biochemical, Hepatitis B virus (HBV); settings: ρ = 3, undiluted sample, 30 μM dimers; 1.54 cm^−1 without CAM
T1 sequence (P03146 1-149): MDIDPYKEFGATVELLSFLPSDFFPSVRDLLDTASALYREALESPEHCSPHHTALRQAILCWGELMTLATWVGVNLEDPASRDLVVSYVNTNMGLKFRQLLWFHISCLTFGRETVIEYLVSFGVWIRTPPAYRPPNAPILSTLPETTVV

Cp149 dimers [9] = target: T1, Cp149 dimers; assay: Cryo-electron microscopy classification of Cp149 capsids assembled with CAM; format: biochemical, Hepatitis B virus (HBV); settings: 90 μM, 30 μM subunits
Procedure, shortened: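 Cp149 was expressed in E. coli BL21 and purified as capsids. These were dissociated with 3 M urea and taken to subunits by SEC. Assembly was triggered manually by mixing 30 μM (1 mg/ml) dimers in 1 mM DTT, 20 mM Tris-HCl pH 7.5 with 200 mM ammonium acetate, with or without 90 μM CAM (ρ = 3). Samples were concentrated 11-fold, imaged by cryo-EM, and particles 2D-classified.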

HBc in HepAD38 cells = assay: Confocal microscopy, nucleo-cytoplasmic distribution of HBc in HepAD38 cells; format: cell-based, Hepatitis B virus (HBV); settings: increasing concentration, 72 h
Cp149 dimers [10] = target: T1, Cp149 dimers
[11] = target: preassembled HBV capsids (Cp149 protein) (Hepatitis B virus genotype D subtype ayw, UniProt P03146); settings: 20 μM CAM
Chain of preassembled HBV capsids (Cp149 protein) (P03146 1-149): as above

Structure (SMILES): Cc1c(C(=O)C(=O)NCc2cn(CCCCCCCCCCCCCCn3cc(CNC(=O)C(=O)c4c(C)c(C(=O)Nc5ccc(F)c(F)c5)n(C)c4C)nn3)nn2)c(C)n(C)c1C(=O)Nc1ccc(F)c(F)c1 [Compound 6e, 4,4’-(2,2’-(((Tetradecane-1,14-diylbis(1H-1,2,3-triazole-1,4-diyl))bis(methylene))bis(azanediyl))bis(2-oxoacetyl))bis(N-(3,4-difluorophenyl)-1,3,5-trimethyl-1H-pyrrole-2-carboxamide)]
- times more potent than reference compound GLP-26 ([1]; HepAD38 EC50 vs GLP-26): 80 times
- EC50 ([1]; read-out: Anti-HBV activity EC50, HBV DNA production, HepAD38 cells): 0.0001 µM
- EC90 ([1]; read-out: Anti-HBV activity EC90, HBV DNA production, HepAD38 cells): 0.009 ± 0.0002 µM
- CC50 [2]: > 100 µM
- CC50 [3]: > 100 µM
- CC50 [4]: > 100 µM
- CC50 [5]: > 100 µM
- HBeAg EC50 compared to GLP-26 or GLS-4 [6]: nearly eight-fold lower
- fold more potent than GLP-26 at inhibiting HBV virion production [7]: 10 fold
- fold more potent than GLP-26 at inhibiting HBeAg biogenesis [7]: 10 fold
- SAXS intensity at zero angle I(0) (Cp149 dimers [8]): 1.32 cm⁻¹
- capsids that displayed defects (single-particle analysis) (Cp149 dimers [9]): approximately 45%
- levels of HBc inside the nucleus (HBc in HepAD38 cells): clear decrease in the levels of HBc inside the nucleus
- Associated timescale of Rgw (Cp149 dimers [10]): 131 ± 21 ms
- Associated timescale of 〈N〉w (Cp149 dimers [10]): 633 ± 77 ms
- Rgw (mean radius of gyration, plateau) (Cp149 dimers [10]): 142 ± 0.3 Å
- Subunit binding energies −Δg (Cp149 dimers [10]): 9.5 kT
- 〈N〉w∞ (mean aggregation number at equilibrium) (Cp149 dimers [10]): 126 and 126 ± 3
- Radius (DLS, table) ([11]; 7.5 μM Cp149, 30 min, 1% DMSO control 24.6 ± 3.4): 214 ± 61.3 nM
- PD (polydispersity) ([11]; 7.5 μM Cp149, 30 min, 1% DMSO control 32.3 ± 18.6): Multimodal distribution
- average particle radius (DLS, text) ([11]; 1% DMSO control 24.6 nm): 214 nm
